Jurkat NFkB inh = inhibitors of induced NF-kB luciferase reporter, primary screen, TCR NF-kB activation inhibitor project, cell-based, luminescence, uHTS. Jurkat, PMA/ionomycin-induced NF-kB luciferase reporter. inhibition, % at 4 µM. 330,000 compounds, 0.53% hits; in the data active means inhibition above about 50%
hiPSC survival = enhancers of single-cell hiPSC survival, primary screen, ATPlite luminescence; 360,000 compounds, 0.044% hits; survival enhancement, % at 20 µM; AID 602274, 2012; 100% = ROCK inhibitor wells, 0% = DMSO; in the data active means survival enhancement above about 18%;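 further: cells exposed to compounds for 16 hours before the ATP read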
Lipid droplet = inhibitors of hepatocyte lipid droplet formation, primary screen, imaging, high-throughput imaging, BODIPY stain; AML12 mouse hepatocytes, oleate lipid droplets; inhibition, % at 6.5 µM; 240,000 compounds, 0.4% hits; AID 1656, 2009;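 active means lipid droplet intensity inhibited by at least 50%, with more than 500 cells counted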
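Test system: AML12 mouse liver cells; schedule: overnight exposure; technique: high-content imaging of BODIPY-stained droplets and DAPI nuclei; read-out: % inhibition of corrected integrated BODIPY droplet signal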
H9c2 TAG inh = inhibitors of triacylglycerol accumulation, primary screen, cell-based, uHTS, fluorescence, H9c2; 230,000 compounds, 0.66% hits; inhibition, % at 12.5 µM; H9c2 cells, Nile Red lipid (TAG) fluorescence; cells loaded with 200 µM oleic acid;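 active means pattern-corrected inhibition of lipid staining of at least 50% with the nuclear-stain viability signal not falling by more than 50%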
697 NFkB inh = inhibitors of PMA/ionomycin-induced NF-kB reporter, 697 cells, primary screen, B-cell NF-kB inhibitor project, cell-based, luminescence, uHTS; 697 B-cell NF-kB luciferase reporter, 16 h; inhibition, % at 4 µM; 330,000 compounds, 0.33% hits; AID 435022, 2010; in the data active means inhibition above about 35%
Gli-Sufu block = Gli-Sufu pathway antagonists, primary screen, luciferase luminescence, Sufu-KO-LIGHT cells, uHTS. Sufu-KO-LIGHT fibroblasts, Gli luciferase reporter luminescence. inhibition, % at 5 µM. 340,000 compounds, 0.74% hits. AID 588413, 2011;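 active means inhibition above about 55%, limit read from the data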
697 NFkB conf = PMA/ionomycin-induced NF-kB reporter inhibitors, 697 retest, confirmation, B-cell NF-kB inhibitor project, cell-based, luminescence, single concentration | shares compounds with 697 NFkB inh | 697 B-cell NF-kB luciferase, 16 h | inhibition, % at 4 µM | 2,000 compounds, 35% hits | AID 449746, 2010; in the data active means inhibition mostly above about 28%, no sharp cut-off; inactive means mostly below about 22%
Hits are given with their value; . = inactive; / = no result shown. Most compounds without a hit are left out; they make up all but 1.8% or so of the library.

SMILES | Jurkat NFkB inh | hiPSC survival | Lipid droplet | H9c2 TAG inh | 697 NFkB inh | Gli-Sufu block | 697 NFkB conf
COc1ccc(C(=O)/C=C2/C(=O)Nc3ccccc32)c(OC)c1 | . | . | . | / | . | . | /
CC1(c2ccccc2)NC(=O)N(CC(=O)NCC2CCCO2)C1=O (stereo not drawn) | . | . | / | . | . | . | /
CN(CC(=O)Nc1cccc(Cl)c1)S(=O)(=O)c1ccc2c(c1)n(C)c(=O)c(=O)n2C | . | . | . | / | . | . | /
COc1cc2c(cc1OC)-c1cc(N3CCc4ccccc43)nc(=O)n1CC2 | . | . | . | . | 35 | . | .
COc1ccccc1NC(=O)N1CCc2c([nH]c3ccccc23)C1C(F)(F)F (stereo not drawn) | . | . | . | . | 35 | . | .
O=C(O)c1ccc(N=Nc2c(O)[nH]c3cc(Cl)ccc23)cc1 | . | . | . | . | . | . | .
CCOC(=O)c1c(C)[nH]c(C)c1S(=O)(=O)NCC1CCN(Cc2ccccc2F)CC1 | . | . | . | / | . | . | /
C=CCn1c(C)cc(C(=O)CSc2nc3ccccc3[nH]2)c1C | . | . | / | / | . | . | .
CCC(Sc1nnc(C)c(=O)[nH]1)C(=O)Nc1cccc2ccccc12 (stereo not drawn) | . | . | . | / | . | . | /
Cc1cc(C)cc(NC(=O)c2nnn(Cc3cc(C)ccc3C)c2N)c1 | . | . | . | . | 38 | . | 29
Nc1nc(=O)n(C2OC(CO)C(O)C2O)cc1F (stereo not drawn) | / | . | / | / | / | / | /
CSc1ccc(C2NN=C(c3ccccc3)S2)cc1 (stereo not drawn) | . | . | / | . | . | . | .
Cc1ccc(CN(C)C(=O)C2CCC(=O)N(CC3CCCCC3)C2)o1 (stereo not drawn) | . | . | . | / | . | . | /
Cc1nc2ccccc2c(=O)n1/N=C/c1ccccn1 | . | . | / | / | . | . | /
Cc1nc(SC(C)C(=O)NCC2CCCO2)c2cc(-c3ccccc3)sc2n1 (stereo not drawn) | . | . | / | . | . | . | .
CC1Cc2ccccc2N1S(=O)(=O)c1cccc(C(=O)N2CCN(c3ncccn3)CC2)c1 (stereo not drawn) | . | . | . | . | . | . | .
CC1=Nc2cc(C(=O)N3CCCC3)ccc2Sc2c(C)ccc(C)c21 | . | . | . | / | . | . | .
O=C1N[C@@H](Cc2cn(S(=O)(=O)c3ccccc3)c3ccccc23)C(=O)N[C@H]1Cc1ccccc1 | . | . | / | . | 38 | . | .
CCNC(=O)c1ccc(NS(=O)(=O)c2ccc3[nH]c(=O)[nH]c3c2)cc1 | . | . | . | . | . | . | /
N#Cc1ccccc1N/C=C/C(=O)c1ccc(Cl)cc1 | . | . | / | . | . | . | .
COc1ccc2nc(C)cc(Sc3nc4ccccc4s3)c2c1 | . | . | . | / | 42 | . | 38
CCC(CC)N=C1NS(=O)(=O)c2cc([N+](=O)[O-])ccc21 | . | . | . | . | . | . | /
O=C1N/C(=C\c2ccc(O)cc2)C(=O)c2ccccc21 | . | . | / | / | 45 | . | .
O=C(c1cc2cc(Cl)ccc2o1)N1CCCCCC1 | . | . | / | . | . | . | /
CCCC1(CCC)NC(=O)N(CC(=O)Nc2ccc(Cl)c(S(=O)(=O)N3CCOCC3)c2)C1=O | . | . | / | . | . | . | /
SMILES | Jurkat NFkB inh | hiPSC survival | Lipid droplet | H9c2 TAG inh | 697 NFkB inh | Gli-Sufu block | 697 NFkB conf
CCOc1ccc2nc(-c3ccccc3)[nH]c2c1 | . | . | / | 50 | . | . | .
O=C(CN1C(=O)NC2(CCCCCC2)C1=O)c1ccc2c(c1)OCCO2 | . | . | . | . | . | . | .
O=C(CNC(=O)c1cccc(OC(F)F)c1)OCC(=O)c1ccccc1 | . | . | . | . | 35 | . | .
CNC(=S)NNC(=O)c1cccn(Cc2cccc(C(F)(F)F)c2)c1=O | . | . | . | / | . | . | /
Fc1ccc(NC(=S)Nc2ccc(Cl)cc2Cl)cc1 | . | / | . | / | . | . | /
Clc1ccc(-c2c[n+]3c(n2-c2ccccc2)SCC3)cc1 | . | . | . | . | . | . | /
O=S1(=O)CCN2N=C(C34CC5CC(CC(C5)C3)C4)SC2=N1 | . | . | . | . | . | . | /
O=c1[nH]c(=O)n([C@H]2C[C@H](O)[C@@H](CO)O2)cc1C(F)(F)F | . | . | . | . | 48 | . | 58
CCC1SC2=NC(C)=C(C(=O)OCCOC)C(/C=C/c3ccccc3OC)N2C1=O (stereo not drawn) | . | . | / | . | . | . | /
CCN(CC)C(=O)c1ccc(S(=O)(=O)Cc2ccc(C)cc2)c([N+](=O)[O-])c1 | . | . | . | / | 40 | . | 39
CC(=O)O[C@@]1(C)C[C@@H](O)[C@]2(O)C=CO[C@@H](O[C@@H]3O[C@H](CO)[C@@H](O)[C@H](O)[C@H]3O)[C@@H]21 | . | . | / | . | . | . | /
COc1ccc(-c2noc(C3CCCN(C(=O)Nc4ccccc4F)C3)n2)cc1 (stereo not drawn) | . | . | . | . | . | . | /
Cc1cccc(NC(=O)c2cc3n(n2)C(C(F)(F)F)CC(c2ccc4c(c2)OCO4)N3)c1 (stereo not drawn) | . | . | . | / | 36 | . | .
COc1ccccc1C1CC(=O)Oc2ccc(C(C)(C)C)cc21 (stereo not drawn) | / | . | / | . | . | . | /
CC(=O)OCC1=C(C(=O)O)N2C(=O)C(NC(=O)c3ccc(COc4c(C)cccc4Cl)o3)C2SC1 (stereo not drawn) | . | . | . | . | . | . | /
COc1cc2c(cc1OC)C1C(C(=O)Nc3ccccc3N3CCN(C)CC3)c3ccccc3C(=O)N1CC2 (stereo not drawn) | . | . | . | . | . | . | /
O=C(COC(=O)CN1C(=O)NC2(CCCC2)C1=O)NCc1ccc(Cl)cc1Cl | . | . | / | . | . | . | /
COc1cccc(NC(=O)N2CCC(C(=O)Nc3ccc(C)cc3C)CC2)c1 | . | . | / | . | 35 | . | .
CCCNC(=O)c1ccc(N2CCC3(CC2)CC(c2cccc(Br)c2)=NO3)c(NC(=O)c2ccc(Cl)c([N+](=O)[O-])c2)c1 | . | . | / | . | 37 | . | 26
Cc1cccc(-n2ccc(=O)c(C(=O)Nc3ccc(S(=O)(=O)Nc4nccc(C)n4)cc3)n2)c1 | . | . | . | / | . | . | /
